EWS-Fli block: inhibitors of EWS/Fli oncoprotein transcriptional activity | inhibition, % at 12.6 µM | A673 NR0B1-luciferase reporter, viability-normalised | hit rate 0.67% among 350,000;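 active = mean inhibition of at least 50% after viability correction, with every replicate also passing that limit; inconclusive = mean reaches 50% but only one of two replicates passes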;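 also: firefly luciferase signal divided by Alamar Blue viability fluorescence both relative to DMSO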
Env fusion inh: inhibitors of HIV Env-mediated cell fusion | AID 651610 | hit rate 1.1% among 360,000 | inhibition, % at 12.3 µM | HeLa-JRFL Env/CEM21 cell fusion, luciferase;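 active = mean replicate inhibition score of at least 50 and every replicate individually at or above 50; inconclusive = only one of the two criteria met; inactive = mean below 50 and not all replicates reaching 50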
PAX8 inh HTS: inhibitors of PAX8 transcriptional activity in RMG-I cells; RMG-I TPO-luciferase reporter, SteadyGlo, 24 h; inhibition, % at 12.6 µM; hit rate 1.2% among 360,000;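 active = mean replicate inhibition at least 60% with every replicate also reaching 60%; inconclusive = only one of the two criteria is met; inactive = mean below 60% and not all replicates reaching 60%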;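 also: luciferase light reporting Pax8 driven TPO promoter activity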
PGC1a acetyl inh: modulators of PGC1a acetylation | U2OS PGC1a acetylation, AlphaScreen anti-acetyl-lysine; with virally co-expressed GCN5 acetyltransferase | inhibition, % at 15.6 µM | hit rate 0.17% among 350,000 | AID 651687;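 active = every replicate shows inhibition of at least 40%; inconclusive = mean inhibition at least 40% but some replicate below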
FN deposition inh: fibronectin deposition inhibition | AH1F fibroblasts, Alexa488-fibronectin deposition fluorescence, overnight | inhibition, % at 12.6 µM | hit rate 0.086% among 350,000 | AID 743247;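 active = mean inhibition across replicates of 30% or more, regardless of how many single replicates reach that level; inconclusive = mean under 30% yet at least half of replicates reach 30%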
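Material: AH1F fibroblast monolayer depositing Alexa488-labelled fibronectin into matrix | Input: 10000 AH1F cells/well | Medium: DMEM plus 2% serum, read in PBS | Reagent: Alexa488-fibronectin, 24 nM final in well | Compound dosing: One dose per compound, pinned | Schedule: 1 h adhesion, overnight exposure | Measured by: Fluorescence at 485 nm excitation, 525 nm emission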
CFTR F508del cor: correctors of CFTR F508del function in bronchial epithelial cells; CFBE cells, YFP halide quenching; stimulated with forskolin plus potentiator P3; % fluorescence drop versus neutral controls; activity (quench increase), % at 7.58 µM; hit rate 0.36% among 350,000;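 active = mean added fluorescence quench of at least 8% versus neutral control, with both replicates also reaching 8%; inconclusive = only one of the mean or replicate conditions met; inactive = mean below 8% and not both replicates reaching 8%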;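 also: cells transiently co-express mutant CFTR-F508del with the halide-sensitive YFP; corrector assay measuring rescue of mutant channel to the surface after 24 h compound exposure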
Of the large screens only hits and unclear results are named; the others gave an inactive call; [ ] = another dose, or the depositor's remark. Only some compounds are listed: those with a hit (about 2.3% of all), similar ones and a draw of the others.

CC(C)c1ccc(NC(=O)CN2C(=O)NC3(CCCCCCC3)C2=O)cc1	CFTR F508del cor 9.5 (no result: PGC1a acetyl inh)
Cn1c(SCC(=O)c2ccccc2)nnc1-c1ccccn1	PAX8 inh HTS 90
O=C1C2C3C=CC(CC3)C2C(=O)N1c1ccc(Br)cc1 (stereo unspecified)	none
CCCCCC(=O)N1C[C@H](n2cc(-c3ccc(F)cc3)nn2)[C@@H](O)C[C@@H]1c1ccc(Cl)cc1	PAX8 inh HTS 81.8
C[C@@H]1CCCCO[C@@H](CN(C)Cc2ccc(C(F)(F)F)cc2)[C@H](C)CN([C@@H](C)CO)C(=O)c2cc(NS(=O)(=O)c3ccc(Cl)cc3)ccc2O1	PAX8 inh HTS 103
c1ccc(Cn2c(-c3ccccc3)nc3nc4ccccc4nc32)cc1	none (no result: EWS-Fli block, CFTR F508del cor)
Cn1c(=O)[nH]c2cc3ccccc3cc21	Env fusion inh 70 (no result: EWS-Fli block, CFTR F508del cor)
C[C@@H]1CN([C@@H](C)CO)C(=O)c2cc(NS(=O)(=O)c3ccc(F)cc3)ccc2O[C@H]1CN(C)C(=O)Nc1ccc(F)cc1	none (no result: PAX8 inh HTS, FN deposition inh)
COc1cc(-c2c(CCO)sc3ccccc23)cc(OC)c1OC	EWS-Fli block 56 (no result: PGC1a acetyl inh, FN deposition inh)
C[C@@H]1CN([C@H](C)CO)C(=O)c2cc(-c3cccnc3)cnc2O[C@H]1CN(C)C(=O)c1ccccc1F	none (no result: PAX8 inh HTS, FN deposition inh)
COc1ccccc1C(=O)Nc1ccc2c(c1)OC[C@H](C)N(CC1CC1)C[C@H](C)[C@H](OC)CN(C)C2=O	none (no result: Env fusion inh, PAX8 inh HTS)
Nc1nnnn1/N=C/C=C/c1ccccc1	none (no result: EWS-Fli block, Env fusion inh, PAX8 inh HTS, FN deposition inh, CFTR F508del cor)
Cc1nn(S(=O)(=O)c2ccc(Cl)cc2)c(C)c1Sc1ccc([N+](=O)[O-])cc1	CFTR F508del cor 15
C[C@@H]1CN([C@@H](C)CO)C(=O)c2cc(NC(=O)C3CC3)ccc2O[C@H]1CN(C)Cc1ccc(-c2ccccc2)cc1	none (no result: Env fusion inh, PAX8 inh HTS, FN deposition inh)
C[C@H](CO)N1C[C@H](C)[C@@H](CN(C)S(=O)(=O)c2ccc(Cl)cc2)OCCCC[C@H](C)Oc2ccc(NC(=O)Nc3ccc(F)cc3)cc2C1=O	none
COc1cc(C=CC(=O)c2cc(OC)c(OC)c(OC)c2)cc(OC)c1OC	PAX8 inh HTS 96 (no result: PGC1a acetyl inh)
Cc1ccc(S(=O)(=O)Nc2ccc3c(c2)C(=O)N([C@H](C)CO)C[C@@H](C)[C@H](CN(C)C(=O)c2ccccc2)OCCCC[C@@H](C)O3)cc1	none
C[C@H]1CN([C@@H](C)CO)S(=O)(=O)c2ccc(C#Cc3ccc(F)cc3)cc2O[C@@H]1CN(C)C(=O)CN(C)C	EWS-Fli block 67 (no result: PAX8 inh HTS)
O=c1cc(-c2ccccc2Cl)oc2c([N+](=O)[O-])c(O)cc(O)c12	Env fusion inh 65.2 (no result: PGC1a acetyl inh)
COCC(=O)Nc1ccc2c(c1)OC[C@@H](C)N(Cc1cncnc1)C[C@@H](C)[C@@H](OC)CN(C)C2=O	none (no result: Env fusion inh, PAX8 inh HTS)
COc1ccc(-c2cnc3c(c2)C(=O)N([C@H](C)CO)C[C@@H](C)[C@H](CN(C)C)O3)cc1	none (no result: PAX8 inh HTS)
C[C@@H]1CN([C@H](C)CO)C(=O)c2cc(NC(=O)Nc3cccc4ccccc34)ccc2O[C@@H](C)CCCCO[C@H]1CN(C)Cc1ccccc1	EWS-Fli block 74.1
COc1ccc(NC(=O)CCS(=O)(=O)c2ccccc2Cl)cc1S(=O)(=O)Nc1ccc(Cl)cc1	EWS-Fli block 57 (no result: PGC1a acetyl inh)
COc1cc(/C=N/Nc2nc(Nc3ccc(C)cc3)nc(-n3nc(C)cc3C)n2)cc(OC)c1OC	PAX8 inh HTS 89 (no result: EWS-Fli block, CFTR F508del cor)
Cc1ccc(C(=O)N2CCCCC2)cc1NC1=C(Cl)C(=O)N(Cc2ccccc2)C1=O	PAX8 inh HTS 71.6 (no result: PGC1a acetyl inh)
C[C@@H]1CCCCO[C@@H](CN(C)S(=O)(=O)c2ccc(Cl)cc2)[C@H](C)CN([C@H](C)CO)C(=O)c2cc(NC(=O)Cc3ccccc3)ccc2O1	PAX8 inh HTS 62 (no result: FN deposition inh)
CCOC(=O)c1ccc(NC(=O)c2ccc(CN3CCc4ccccc4C3)cc2)cc1	Env fusion inh 58.3 (no result: PGC1a acetyl inh)
N#Cc1cccc(-c2ccc3c(c2)[C@@H]2[C@@H](CCN2S(=O)(=O)c2cccc(F)c2)[C@@H](CO)N3)c1	none (no result: Env fusion inh)
Nc1ccc(-c2nc3ccc(N)cc3s2)cc1	none
C[C@H](CO)N1C[C@H](C)[C@H](CN(C)Cc2ccc(C(F)(F)F)cc2)OCCCC[C@H](C)Oc2ccc(NC(=O)CCC(F)(F)F)cc2C1=O	PAX8 inh HTS 77 (no result: FN deposition inh)
